For assay [1], the system named is Rattus norvegicus. In words: spontaneous discharge activity of individual noradrenergic neurons in the locus coeruleus (LC) when administered intravenously in anesthetized male Sprague-Dawley rats; (excitatory). Type of assay: functional. The note with it: iv.
For assay [2], the target named is Serotonin 1 (5-HT1) receptor (Rattus norvegicus, UniProt P28564+P30940+P19327+P28565). In words: Ability to bind at 5-hydroxytryptamine 1 receptor of rat hippocampus by displacing [3H]5-HT. The format is tissue-based. The essentials: (§1)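 Rat receptor radioligand displacement, five test-ligand concentrations used to calculate IC50, each assay in duplicate. Some compounds determined four times (in duplicate), with mean IC50 reported.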

Assay [3] has as its system Rattus norvegicus. As to the kind of experiment: Spontaneous discharge activity of individual serotonergic neurons in the dorsal raphe (DR) nucleus when administered intravenously in anesthetized male Sprague-Dawley rats; (inhibitory). The format is functional. The note with it: iv.
Assay [4] has as its system Rattus norvegicus. As to the kind of experiment: Spontaneous discharge activity of individual dopaminergic neurons in the ventral tegmentum neurons (A10 DA cells) when administered intravenously at a dose of 0.1-6.3 mg/kg in anesthetized male Sprague-Dawley rats; (excitatory). The format is functional. The note with it: A10DA, iv.
The test system of the next assay is Mus musculus. In words: Blockade of apomorphine-induced climbing in mice when administered perorally. Type of assay: functional. An outline of the steps: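 Male mice habituated 30 min in individual cages, then dosed orally (distilled H2O or 0.5% Methocel suspension, 10 mL/kg) or vehicle. Apomorphine 1.5 mg/kg sc given 30 min later. Climbing scored at 10, 20, 30 min post-apomorphine. At least five animals per dose, maximum 100 mg/kg.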

Assay [5] relates to Rattus norvegicus. As to the kind of experiment: Induction of catalepsy in rats when administered perorally and maximum dose examined was 4 times the ED50 value established in CAR; Inactive. The format is functional, organism-based.
Assay [6] deals with Rattus norvegicus. In words: Conditioned avoidance response (CAR) when administered perorally. The format is functional. The note with it: po.
Assay [7] addresses Serotonin 2 (5-HT2) receptor (Rattus norvegicus, UniProt P30994+P08909+P14842). In words: Ability to bind at serotonin 5-hydroxytryptamine 2 receptors of rat cortex by displacing [3H]spiperone.
Assay [8] concerns Rattus norvegicus. As to the kind of experiment: Blockade of Sidman-avoidance activity in rats when administered perorally. The format is functional. The essentials:
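Rats trained in once-daily Sidman sessions until stable; non-learners after 3 days replaced. Twelve rats dosed 30 min before session. Each rat compared with mean of its previous three drug-free days by paired t test. Testing continued to minimally effective dose; maximum usually 100 mg/kg. MED is mean over 12 animals.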

Assay [9] concerns the target T1, Adrenergic receptor alpha-1 (Rattus norvegicus, UniProt P15823+P23944+P43140).
T1 sequence (P15823 whole entry): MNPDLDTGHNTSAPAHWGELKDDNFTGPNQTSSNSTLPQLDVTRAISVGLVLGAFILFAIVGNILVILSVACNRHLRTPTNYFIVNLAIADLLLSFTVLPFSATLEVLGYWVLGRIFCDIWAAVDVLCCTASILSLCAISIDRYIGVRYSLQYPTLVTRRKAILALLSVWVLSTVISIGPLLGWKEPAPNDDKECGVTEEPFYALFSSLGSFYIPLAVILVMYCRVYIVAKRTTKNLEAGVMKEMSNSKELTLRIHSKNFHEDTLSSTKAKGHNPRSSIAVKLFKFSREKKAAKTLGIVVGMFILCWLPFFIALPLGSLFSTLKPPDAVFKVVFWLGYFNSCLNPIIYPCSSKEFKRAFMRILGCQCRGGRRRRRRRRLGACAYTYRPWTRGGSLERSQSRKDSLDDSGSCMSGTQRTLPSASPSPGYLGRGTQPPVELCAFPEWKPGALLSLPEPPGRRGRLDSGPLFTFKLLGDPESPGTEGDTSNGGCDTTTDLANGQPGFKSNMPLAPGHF
T1 sequence (P23944 whole entry): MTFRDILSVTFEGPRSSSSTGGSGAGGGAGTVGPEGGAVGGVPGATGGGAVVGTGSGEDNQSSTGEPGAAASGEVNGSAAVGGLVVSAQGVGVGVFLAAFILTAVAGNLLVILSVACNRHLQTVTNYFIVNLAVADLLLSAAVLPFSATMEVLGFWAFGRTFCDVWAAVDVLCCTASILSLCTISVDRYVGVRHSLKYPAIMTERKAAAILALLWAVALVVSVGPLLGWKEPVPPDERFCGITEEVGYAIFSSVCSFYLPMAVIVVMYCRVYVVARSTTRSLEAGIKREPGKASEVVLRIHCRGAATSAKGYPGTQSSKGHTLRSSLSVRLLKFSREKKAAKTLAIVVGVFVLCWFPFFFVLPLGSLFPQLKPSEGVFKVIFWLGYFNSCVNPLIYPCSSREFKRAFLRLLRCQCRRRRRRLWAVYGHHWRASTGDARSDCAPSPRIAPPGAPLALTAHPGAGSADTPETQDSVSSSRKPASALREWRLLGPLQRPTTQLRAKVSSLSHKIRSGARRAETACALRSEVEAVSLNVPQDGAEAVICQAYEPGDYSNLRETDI
T1 sequence (P43140 whole entry): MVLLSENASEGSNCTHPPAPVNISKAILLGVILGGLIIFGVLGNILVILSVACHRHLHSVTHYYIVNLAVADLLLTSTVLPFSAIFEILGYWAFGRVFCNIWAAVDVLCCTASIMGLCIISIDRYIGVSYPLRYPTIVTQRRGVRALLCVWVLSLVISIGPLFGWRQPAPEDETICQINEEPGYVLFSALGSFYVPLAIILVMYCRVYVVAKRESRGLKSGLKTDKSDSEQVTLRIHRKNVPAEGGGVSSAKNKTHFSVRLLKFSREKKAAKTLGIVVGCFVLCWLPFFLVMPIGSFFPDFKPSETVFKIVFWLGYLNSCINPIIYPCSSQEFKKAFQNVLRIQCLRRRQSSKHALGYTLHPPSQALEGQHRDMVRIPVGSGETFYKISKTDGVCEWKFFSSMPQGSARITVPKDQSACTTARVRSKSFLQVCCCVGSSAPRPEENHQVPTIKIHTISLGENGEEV
In words: Ability to bind at alpha-1 adrenergic receptor by displacing [3H]WB-4101. The format is protein assay. The essentials: as §1

In another assay the target is D(2) dopamine receptor (Rattus norvegicus, UniProt P61169). In words: Ability to bind at Dopamine receptor D2 of rat corpus striatum by displacing [3H]spiperone. The essentials: as §1
For assay [10], the system named is Rattus norvegicus. As to the kind of experiment: Blockade of apomorphine-induced stereotypy in rats when administered perorally. Type of assay: functional. The note with it: po.
In assay [11] the test system is Rattus norvegicus. In words: Spontaneous discharge activity of individual dopaminergic neurons in the substantia nigra (A9 DA cells) when administered intravenously at a dose of 0.1-6.3 mg/kg in anesthetized male Sprague-Dawley rats; (excitatory). The note with it: A9DA, iv. The format is functional.
The test system of assay [12] is Rattus norvegicus. As to the kind of experiment: Spontaneous discharge activity of individual dopaminergic neurons in the ventral tegmentum neurons (A10 DA cells) when administered subcutaneously at a dose of 5.0 mg/kg/day in anesthetized male Sprague-Dawley rats; No effect at a dose of 0.1-6.3 mg/kg. The format is functional, organism-based. The note with it: A10DA.

Assay [13] deals with Rattus norvegicus. As to the kind of experiment: Spontaneous discharge activity of individual dopaminergic neurons in the substantia nigra (A9 DA cells) when administered intravenously at a dose of 0.1-6.3 mg/kg in anesthetized male Sprague-Dawley rats; No effect at a dose of 0.1-6.3 mg/kg. The format is functional, organism-based. The note with it: A9DA.
The subject of assay [14] is Rattus norvegicus. As to the kind of experiment: Reversal of trifluoperazine-induced catalepsy in rats when administered perorally. The format is functional. The note with it: po.
Assay [15] has as its system Rattus norvegicus. In words: Spontaneous discharge activity of individual dopaminergic neurons in substantia nigra (A9DA cells) when administered subcutaneously at dose of 5.0 mg/kg/day in anesthetized male Sprague-Dawley rats; small increase in the number of DA cells per track. The format is functional, organism-based.
Assay [16] deals with Rattus norvegicus. As to the kind of experiment: Spontaneous discharge activity of individual noradrenergic neurons in the locus coeruleus (LC) when administered intravenously in anesthetized male Sprague-Dawley rats; (excitatory). Type of assay: functional. The note with it: iv.
For assay [17], the system named is Rattus norvegicus. In words: Spontaneous discharge activity of individual dopaminergic neurons in the ventral tegmentum neurons (A10 DA cells) when administered intravenously at a dose of 0.1-6.3 mg/kg in anesthetized male Sprague-Dawley rats; No effect at a dose of 0.1-6.3 m g/kg. The format is functional, organism-based. The note with it: A10DA.
Assay [18] has as its system Rattus norvegicus. As to the kind of experiment: Spontaneous discharge activity of individual serotonergic neurons in the dorsal raphe (DR) nucleus when administered intravenously in anesthetized male Sprague-Dawley rats; (Inhibitory). Type of assay: functional. The note with it: iv.

The structures appear in SMILES notation. The source made the active and inactive calls. The calls are words filed in the database; no cut-off is given here.

What is called IC50 is the concentration that gives 50% inhibition. Read a low IC50 as inhibition by little substance. The ED50 is the dose at which the effect has come halfway, by size or by number of responders.

Sequence of D(2) dopamine receptor (P61169 whole entry): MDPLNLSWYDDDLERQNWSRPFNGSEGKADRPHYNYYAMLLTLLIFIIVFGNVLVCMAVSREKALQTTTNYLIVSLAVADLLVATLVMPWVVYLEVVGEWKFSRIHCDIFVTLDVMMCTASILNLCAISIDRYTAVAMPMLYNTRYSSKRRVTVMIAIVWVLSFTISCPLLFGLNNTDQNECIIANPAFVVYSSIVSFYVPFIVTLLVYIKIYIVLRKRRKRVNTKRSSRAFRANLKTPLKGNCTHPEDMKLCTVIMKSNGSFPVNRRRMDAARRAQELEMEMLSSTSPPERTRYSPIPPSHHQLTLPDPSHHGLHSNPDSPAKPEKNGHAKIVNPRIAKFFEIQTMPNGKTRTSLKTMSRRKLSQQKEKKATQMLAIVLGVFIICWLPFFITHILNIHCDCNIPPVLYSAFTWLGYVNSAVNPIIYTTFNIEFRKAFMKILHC

Take `CC1(C)CC(=O)N(CCCCN2CCN(c3nccc4sccc34)CC2)C(=O)C1.Cl`: the ED25 in the assay on Rattus norvegicus [1] came out at 0.06 mg/kg; in the assay with Rattus norvegicus [4], 0.05 mg/kg; in the assay with Rattus norvegicus [11], 0.086 mg/kg. Moreover, the concentration for half-maximal inhibition (IC50) is 5.7 nM in assay [2], 3 nM in assay [7], 18.8 nM in assay [9] and 115 nM on D(2) dopamine receptor. Further, the ED50 is 0.042 mg/kg with Rattus norvegicus [3], 6 mg/kg in the assay with Rattus norvegicus [6] and 39.7 mg/kg in the assay on Rattus norvegicus [10]. For the same compound, the MED50 amounted to 10 mg/kg in the assay with Mus musculus and 50 mg/kg in the assay on Rattus norvegicus [8]. Also, the ED50 entry with Rattus norvegicus [5] was “inactive”.

In the case of `O=C1COCC(=O)N1CCCCN1CCN(c2nccc3occc23)CC1`, the ED25 result in the assay on Rattus norvegicus [12], in the assay with Rattus norvegicus [13], in the assay with Rattus norvegicus [15] and in the assay on Rattus norvegicus [17] was “inactive” in each case. The 50% inhibitory concentration (IC50) was 33.5 nM in [2], 55.2 nM in assay [7], 40.9 nM in [9] and > 1000 nM at D(2) dopamine receptor. Moreover, the ED50 entry with Rattus norvegicus [5] was “inactive”. Moreover, the ED50 came out at 11.2 mg/kg in the assay on Rattus norvegicus [6], 2.2 mg/kg with Rattus norvegicus [14], 0.01 mg/kg in the assay with Rattus norvegicus [18] and 34 mg/kg in the assay with Rattus norvegicus [10]. Moreover, the ED25 in the assay with Rattus norvegicus [16] was 0.017 mg/kg. For the same compound, in the assay with Rattus norvegicus [8] (po), the MED is 25 mg/kg.

Values taken from ChEMBL document CHEMBL1124475, “The thieno[3,2-c]pyridine and furo[3,2-c]pyridine rings: new pharmacophores with potential antipsychotic activity” (J Med Chem, 1989).
